Active and inactive are the calls of the source. No cut-off for these calls is given here.
What was measured:
PBMC [1] = assay: Cytotoxicity against human PBMC assessed as LDH release at 20.2 uM; type: cell-based
THP-1 [2] = assay: Immunomodulatory effect in human THP1 cells assessed as increase in LPS-induced TNF-alpha release at 20.2 uM after 24 hrs by sandwich ELISA relative to LPS; type: functional
Outline: (§1)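 THP-1 cells at 10⁶ cells/ml in RPMI 1640 with 10% heat-inactivated FCS. Co-incubated 24 h with compound (0.2–200 µM) plus E. coli 0127:B8 LPS 1 ng/ml, DMSO vehicle ≤0.2% final. TNF-α in supernatant expressed as % of LPS-induced release, mean ± SD of 6 samples.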

THP-1 [3] = assay: Toxicity in human THP1 cells assessed TNF-alpha release at 20.2 uM after 24 hrs by sandwich ELISA; type: cell-based; settings: thp-1, 24 h
Outline: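 THP-1 in supplemented RPMI 1640 co-incubated 24 h with 20.2 µM compound and 1 ng/ml LPS, DMSO ≤0.2%. TNF-α release expressed as % of the LPS-only response, mean ± SD of 6 samples, Mann-Whitney U test.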

THP-1 [4] = assay: Cytotoxicity against human THP1 cells assessed as LDH release at 20.2 uM; type: cell-based; settings: thp-1, 20.2 µM
Outline: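 LDH leakage into the medium used as the cytotoxicity read-out, taken at the highest concentration tested.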

PBMC [5] = assay: Immunostimulatory effect in human PBMC cells assessed as increase in […]/ionomycin-induce IL-8a release at 20.2 uM after 18 hrs by flow cytometry analysis relative to PMA and ionomycin; type: functional
Outline: (§2)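 PBMC prepared from donor buffy coat on Ficoll-Paque and kept in supplemented RPMI 1640. Cells (0.5 × 10⁶) given 20.2 µM compound with PMA 3.33 ng/ml and ionomycin 500 nM (final) for 18 h at 37 °C, 5% CO₂. Supernatant IL-1β, IL-6, IL-8, IL-10 and TNF-α read by flow cytometry. Expressed relative to PMA/ionomycin alone, mean ± SD of 4 samples, two donors.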

PBMC [6] = assay: Immunostimulatory effect in human PBMC cells assessed as increase in […]/ionomycin-induce IL-10 release at 20.2 uM after 18 hrs by flow cytometry analysis relative to PMA and ionomycin; type: functional; outline: as §2
PBMC [7] = assay: Immunomodulatory effect in human PBMC cells assessed as increase in LPS-induced IL-8a release at 20.2 uM after 18 hrs by flow cytometry analysis relative to LPS; type: functional
Outline: (§3)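 Human PBMC isolated from healthy-donor buffy coats on a Ficoll-Paque gradient. Cultured in RPMI 1640 with 10% heat-inactivated FCS, 2 mM L-glutamine and 50 µM 2-mercaptoethanol. 0.5 × 10⁶ cells exposed to 20.2 µM compound plus 10 ng/ml LPS, DMSO ≤0.1%, for 18 h at 37 °C in 5% CO₂. Supernatant cytokines measured by flow cytometric bead assay. Values are % of LPS alone, mean ± SD of 4 samples, two donors.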

PBMC [8] = assay: Immunomodulatory effect in human PBMC cells assessed as increase in LPS-induced IL-6 release at 20.2 uM after 18 hrs by flow cytometry analysis relative to LPS; type: functional; outline: as §3
PBMC [9] = assay: Immunomodulatory effect in human PBMC cells assessed as LPS-induced IL1-beta release at 20.2 uM after 18 hrs by flow cytometry analysis relative to LPS; type: functional; outline: as §3
PBMC [10] = assay: Immunomodulatory effect in human PBMC cells assessed as increase in LPS-induced TNFalpha release at 20.2 uM after 18 hrs by flow cytometry analysis relative to LPS; type: functional; outline: as §3
PBMC [11] = assay: Immunostimulatory effect in human PBMC cells assessed as increase in […]/ionomycin-induce IL1-beta release at 20.2 uM after 18 hrs by flow cytometry analysis relative to PMA and ionomycin; type: functional; outline: as §2
PBMC [12] = assay: Immunostimulatory effect in human PBMC cells assessed as increase in […]/ionomycin-induce IL-6 release at 20.2 uM after 18 hrs by flow cytometry analysis relative to PMA and ionomycin; type: functional; outline: as §2
PBMC [13] = assay: Immunostimulatory effect in human PBMC cells assessed as increase in […]/ionomycin-induce TNFalpha release at 20.2 uM after 18 hrs by flow cytometry analysis relative to PMA and ionomycin; type: functional; outline: as §2
PBMC [14] = assay: Immunomodulatory effect in human PBMC cells assessed as increase in LPS-induced IL-10 release at 20.2 uM after 18 hrs by flow cytometry analysis relative to LPS; type: functional; outline: as §3
PBMC [15] = assay: Immunomodulatory effect in human PBMC cells assessed as increase in LPS-induced TNF-alpha release at 20.2 uM after 24 hrs by sandwich ELISA; type: functional, cell-based
THP-1 [16] = assay: Immunomodulatory effect in human THP1 cells assessed as increase in LPS-induced TNF-alpha release at 2 uM after 24 hrs by sandwich ELISA relative to LPS; type: functional; outline: as §1
THP-1 [17] = assay: Immunomodulatory effect in human THP1 cells assessed as increase in LPS-induced TNF-alpha release at 200 uM after 24 hrs by sandwich ELISA relative to LPS; type: functional; outline: as §1
THP-1 [18] = assay: Immunomodulatory effect in human THP1 cells assessed as increase in LPS-induced TNF-alpha release at 0.2 uM after 24 hrs by sandwich ELISA relative to LPS; type: functional; outline: as §1
THP-1 [19] = assay: Immunomodulatory effect in human THP1 cells assessed as increase in LPS-induced TNF-alpha release after 24 hrs by sandwich ELISA relative to LPS; type: functional, cell-based; outline: as §1
PBMC [20] = assay: Immunosuppressive effect in human PBMC cells assessed as […] in […]/ionomycin-induce IL-10 release at 20.2 uM after 18 hrs by flow cytometry analysis relative to PMA and ionomycin; type: functional; outline: as §2
PBMC [21] = assay: Immunosuppressive effect in human PBMC cells assessed as […] in […]/ionomycin-induce TNFalpha release at 20.2 uM after 18 hrs by flow cytometry analysis relative to PMA and ionomycin; type: functional; outline: as §2
PBMC [22] = assay: Immunomodulatory effect in human PBMC cells assessed as decrease in LPS-induced IL-10 release at 20.2 uM after 18 hrs by flow cytometry analysis relative to LPS; type: functional; parameters: scale not given: the % may be the effect or the level left; outline: as §3
PBMC [23] = assay: Immunomodulatory effect in human PBMC cells assessed as decrease in LPS-induced IL-8a release at 20.2 uM after 18 hrs by flow cytometry analysis relative to LPS; type: functional; parameters: scale not given: the % may be the effect or the level left; outline: as §3
PBMC [24] = assay: Immunosuppressive effect in human PBMC cells assessed as […] in […]/ionomycin-induce IL1-beta release at 20.2 uM after 18 hrs by flow cytometry analysis relative to PMA and ionomycin; type: functional; outline: as §2
PBMC [25] = assay: Immunomodulatory effect in human PBMC cells assessed as decrease in LPS-induced IL-6 release at 20.2 uM after 18 hrs by flow cytometry analysis relative to LPS; type: functional; parameters: scale not given: the % may be the effect or the level left; outline: as §3
PBMC [26] = assay: Immunosuppressive effect in human PBMC cells assessed as […] in […]/ionomycin-induce IL-8a release at 20.2 uM after 18 hrs by flow cytometry analysis relative to PMA and ionomycin; type: functional; outline: as §2
PBMC [27] = assay: Immunosuppressive effect in human PBMC cells assessed as […] in […]/ionomycin-induce IL-6 release at 20.2 uM after 18 hrs by flow cytometry analysis relative to PMA and ionomycin; type: functional; outline: as §2

SMILES	Activity (PBMC [1])	Activity (THP-1 [2]) [%]	Activity (THP-1 [3])	Activity (THP-1 [4])	Activity (PBMC [5]) [%]	Activity (PBMC [6]) [%]	Activity (PBMC [8]) [%]	Activity (PBMC [9]) [%]	Activity (PBMC [10]) [%]	Activity (PBMC [11]) [%]	Activity (PBMC [12]) [%]	Activity (PBMC [13]) [%]	Activity (PBMC [14]) [%]	other results
C[C@@H](NC(=O)CCCCN1C(=O)c2ccccc2S1(=O)=O)C(=O)N[C@@H](CCC(=O)O)C(N)=O	Non-toxic	91	Non-toxic	Non-toxic										
CCOC(=O)CC[C@@H](NC(=O)[C@H](C)NC(=O)C1=C2c3ccccc3S(=O)(=O)N2CCC1)C(N)=O	Non-toxic	122	Non-toxic	Non-toxic	134	82.5	120	95	122.5	406	139.5	142	105.5	Activity (PBMC [7]): 94.5%
CC(=O)N[C@@H]1[C@@H](O[C@H](C)C(=O)N[C@@H](C)C(=O)N[C@@H](CCC(=O)O)C(N)=O)[C@H](O)[C@@H](CO)O[C@H]1O														Activity (PBMC [15]): Active
C[C@H](NC(=O)CCCCN1C(=O)c2ccccc2S1(=O)=O)C(=O)N[C@@H](CCC(=O)O)C(N)=O	Non-toxic	119.3	Non-toxic	Non-toxic										
C[C@H](NC(=O)C1=C2c3ccccc3S(=O)(=O)N2CCC1)C(=O)N[C@H](CCC(=O)O)C(N)=O	Non-toxic	120.2	Non-toxic	Non-toxic	103	88.5	103.5	94	115	88	74	105.5	94	Activity (PBMC [7]): 98.5%; Activity (THP-1 [16]): 92.5%; Activity (THP-1 [17]): 204.3%; Activity (THP-1 [18]): 90.3%; Activity (THP-1 [19]): Dose-dependent effect
C[C@H](NC(=O)CCCCN1C(=O)c2ccccc2S1(=O)=O)C(=O)N[C@H](CCC(=O)O)C(N)=O	Non-toxic	114	Non-toxic	Non-toxic	103	84.5	109	106	108.5	91.5	81	96	98	Activity (PBMC [7]): 97.5%
C[C@H](NC(=O)CNC(=O)c1cc2ccccc2[nH]1)C(=O)N[C@H](CCC(=O)O)C(N)=O	Non-toxic	126.2	Non-toxic	Non-toxic				90.5	101					Activity (PBMC [20]): 102%; Activity (PBMC [21]): 93.5%; Activity (PBMC [22]): 71.5%; Activity (PBMC [23]): 98.5%; Activity (PBMC [24]): 91.5%; Activity (PBMC [25]): 74%; Activity (PBMC [26]): 98.5%; Activity (PBMC [27]): 76%
C[C@H](NC(=O)COCCN1C(=O)c2ccccc2S1(=O)=O)C(=O)N[C@H](CCC(=O)O)C(N)=O	Non-toxic	114.3	Non-toxic	Non-toxic	110.5	89.5	95.5	95.5	104.5	122	63.5	83.5	84.5	Activity (PBMC [23]): 96.5%
C[C@H](NC(=O)CCNC(=O)c1cc2ccccc2[nH]1)c1noc(CCC(=O)O)n1	Non-toxic	113.4	Non-toxic	Non-toxic										
C[C@@H](NC(=O)CCCCN1C(=O)c2ccccc2S1(=O)=O)C(=O)N[C@H](CCC(=O)O)C(N)=O	Non-toxic	115.3	Non-toxic	Non-toxic										
C[C@H](NC(=O)C1=C2c3ccccc3S(=O)(=O)N2CCC1)C(=O)N[C@H](CCC(=O)O)C(=O)O	Non-toxic	113.3	Non-toxic	Non-toxic										
C[C@H](NC(=O)COCCN1C(=O)c2ccccc2S1(=O)=O)C(=O)N[C@H](CCC(=O)O)C(=O)O	Non-toxic	117	Non-toxic	Non-toxic	104	116		85	104	112	91	124		Activity (PBMC [22]): 65.5%; Activity (PBMC [23]): 89.5%; Activity (PBMC [25]): 86%
C[C@H](NC(=O)CNC(=O)c1cc2ccccc2[nH]1)C(=O)N[C@H](CCC(=O)O)C(=O)O	Non-toxic	118.5	Non-toxic	Non-toxic				78	103.5					Activity (PBMC [20]): 75.8%; Activity (PBMC [21]): 63.5%; Activity (PBMC [22]): 68.5%; Activity (PBMC [23]): 95.5%; Activity (PBMC [24]): 96.5%; Activity (PBMC [25]): 76.8%; Activity (PBMC [26]): 90%; Activity (PBMC [27]): 42.5%
CCCCOC(=O)[C@@H](CCC(N)=O)NC(=O)[C@H](C)NC(=O)[C@@H](C)O[C@H]1[C@H](O)[C@@H](CO)OC(O)[C@@H]1NC(C)=O (stereo partly specified) [MURABUTIDE]	Non-toxic	182.6	Non-toxic	Non-toxic	152	158.5	594.5	416.5	696.5	2964.5	439.5	332.5	559	Activity (PBMC [7]): 107%
C[C@H](NC(=O)C1CCCN2C1c1ccccc1S2(=O)=O)C(=O)N[C@H](CCC(=O)O)C(=O)O (stereo partly specified)	Non-toxic	110.5	Non-toxic	Non-toxic										

Reference: ChEMBL document CHEMBL1821722, “Design, synthesis and biological evaluation of novel desmuramyldipeptide analogs” (Eur J Med Chem, 2011)
